Our source for the IC50 and Activity values is ChEMBL document CHEMBL1287673, “Neo-tanshinlactone inspired synthesis, in vitro evaluation of novel substituted benzocoumarin derivatives as potent anti-breast cancer agents” (Bioorg Med Chem Lett, 2010).

Each structure is given as a SMILES string. Activity calls are given as the source filed them. The rule behind the calls is not given here. Bounds are passed on as bounds.

Series [1] deals with MCF7. Briefly: Anticancer activity against human MCF7 cells expressing estrogen receptor by MTT assay. Type of series: functional, cell-based.
In series [2] the test system is MCF7. The experiment in a line: Induction of apoptosis in human MCF7 cells expressing estrogen receptor assessed as cytoplasmic condensation at 10 uM after 18 hrs by Hoechst 33342 staining. Format: functional, cell-based. A digest of the protocol:
(§1)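 MCF-7 at 70–80% confluence given 10 µM compound for 18 h in complete growth medium, then Hoechst 33342 stained and imaged with a ×40 objective. Apoptotic nuclei scored by shape and intensity and normalized to control; tamoxifen positive control.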

Series [3] deals with MCF7. The experiment in a line: Cytotoxicity against human MCF7 cells expressing estrogen receptor assessed as loss of cell viability after 16 hrs by MTT assay. Type of series: functional, cell-based. The procedure, abridged:
(§2)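 1 × 10⁵ MCF-7 cells at 70–80% confluence exposed 16 h to increasing compound concentrations; growth inhibition read by MTT as percent (Total/Control); tamoxifen positive control; n = 9.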
A general note: Tetrazolium assays rely on reduction of a dye to a coloured formazan, in cell work by metabolically active cells.

Series [4] is described as follows: Cytotoxicity activity against Sprague-Dawley rat osteoblast cells at 10 uM by MTT assay. Type of series: cell-based. A digest of the protocol:
(§3)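 Primary osteoblasts, 3 × 10³ cells/well, treated with 10 or 20 µM compound; viability and cell number read by MTT; n = 9.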

The subject of series [5] is MCF7. Briefly: Induction of apoptosis in human MCF7 cells expressing estrogen receptor assessed as presence of apoptotic body at 10 uM after 18 hrs by Hoechst 33342 staining. Type of series: functional, cell-based. The procedure, abridged:
as §1

Series [6] concerns MCF7. Briefly: Induction of apoptosis in human MCF7 cells expressing estrogen receptor assessed as presence of nuclear fragmentation at 10 uM after 18 hrs by Hoechst 33342 staining. Format: functional, cell-based. A digest of the protocol: as §1
Series [7] has as its system MCF7. The experiment in a line: Cytotoxicity against human MCF7 cells expressing estrogen receptor assessed as loss of cell viability at 20 uM after 16 hrs by MTT assay. Format: functional, cell-based. A digest of the protocol: as §2
A short description of series [8]: Cytotoxicity activity against Sprague-Dawley rat osteoblast cells at 20 uM by MTT assay. Type of series: cell-based. A digest of the protocol: as §3
Series [9] has as its system MCF7. The experiment in a line: Induction of apoptosis in human MCF7 cells expressing estrogen receptor assessed as increase in caspase activity at 10 uM after 16 hrs. Format: functional, cell-based. A digest of the protocol: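 1 × 10⁴ MCF-7 cells/well at 70–80% confluence grown 16 h, then 10 µM compound for 16 h. General (homogeneous) caspase activity read fluorometrically, excitation 465 nm, emission 520 nm; compared with negative control.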

Series [10] has as its system MCF7. The experiment in a line: Cell cycle arrest in human MCF7 cells expressing estrogen receptor assessed as accumulation at G1/G0 phase at 10 uM after 24 hrs using propidium iodide staining by flow cytometry. Format: functional, cell-based. The procedure, abridged: (§4)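 MCF-7, 5 × 10⁵ cells/well at 70–80% confluence, serum-starved, then 10 µM compound for 24 h in phenol red-free medium. Cells fixed in 70% ethanol, rehydrated in PBS, and stained with PI (50 µg/ml) plus ribonuclease A (100 µg/ml). Flow cytometry gives % of cells in each cycle phase.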
Background: Flow cytometry measures light scatter and fluorescence of single cells or particles in a stream.

Series [11] deals with MCF7. The experiment in a line: Cell cycle arrest in human MCF7 cells expressing estrogen receptor assessed as accumulation at G2 phase at 10 uM after 24 hrs using propidium iodide staining by flow cytometry. Format: functional, cell-based. The procedure, abridged: as §4
The subject of series [12] is MCF7. Briefly: Cytotoxicity against human MCF7 cells expressing estrogen receptor assessed as loss of cell viability at 10 uM after 16 hrs by MTT assay. Type of series: functional, cell-based. A digest of the protocol:
as §2

In series [13] the test system is MCF7. Briefly: Induction of apoptosis in human MCF7 cells expressing estrogen receptor at 10 uM after 24 hrs using annexin-V FITC and propidium iodide staining by flow cytometry. Type of series: functional, cell-based. The procedure, abridged: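 MCF-7 (5 × 10⁵ cells) at 70–80% confluence held 24 h in DMEM/10% FBS with or without 10 µM compound. Harvested, stained with Annexin-V-FITC and PI, and read by flow cytometry as % apoptotic (Annexin-positive/PI-negative) and necrotic (PI-positive) cells.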

By IC50 is commonly meant the point on the concentration scale where inhibition reaches its midpoint. A lower IC50 goes with higher potency. As for `Cc1cc(=O)oc2c1ccc1c(O)c(C=O)cc(/C=C/C(=O)c3ccccc3)c12`, the IC50 with MCF7 [1] is > 100 µM.

For `Cc1cc(=O)oc2c3c(ccc12)C(=O)/C(=C\NCCN1CCOCC1)C=C3C=O`, the IC50 in the series with MCF7 [1] was > 100 µM.

On to `CCCCN/C=C1C=C(/C=C/C(=O)c2ccc(O)cc2)c2c(ccc3c(C)cc(=O)oc23)C/1=O`, for which the IC50 with MCF7 [1] stood at 40 µM.

In the case of `COc1ccc(C(=O)/C=C/C2=CC(=C/NC(C)C)/C(=O)c3ccc4c(C)cc(=O)oc4c32)cc1`, the IC50 with MCF7 [1] is > 100 µM.

Turning to `CCCN/C=C1/C=C(C=O)c2c(ccc3c(C)cc(=O)oc23)C1=O`, the result with MCF7 [2], with MCF7 [5], with MCF7 [6], in the series with MCF7 [9] and in the series on MCF7 [10] was Active. The Activity entry with MCF7 [3] is “Dose-dependent effect”; in series [4], “Non-toxic”; in the series on MCF7 [7] it was “Toxic”; in series [8], “Non-toxic”. The IC50 in the series on MCF7 [1] was 7.9 µM.

For the molecule `CCN/C=C1/C=C(C=O)c2c(ccc3c(C)cc(=O)oc23)C1=O`, in the series on MCF7 [1], the IC50 is > 100 µM.

On to `Cc1cc(=O)oc2c1ccc1c(O)cccc12`, for which the IC50 in the series with MCF7 [1] was > 100 µM.

In the case of `CCN/C=C1C=C(/C=C/C(=O)c2ccccc2)c2c(ccc3c(C)cc(=O)oc23)C/1=O`, the IC50 in the series with MCF7 [1] was found to be 87 µM.

`Cc1ccc(C(=O)/C=C/C2=CC(=C/NC(C)(C)C)/C(=O)c3ccc4c(C)cc(=O)oc4c32)cc1`: 97 µM corresponded to half-maximal inhibition with MCF7 [1] (IC50).

Consider `CCCCN/C=C1C=C(/C=C/C(=O)c2ccc(C)cc2C)c2c(ccc3c(C)cc(=O)oc23)C/1=O`, for which the IC50 with MCF7 [1] was > 100 µM.

In the series with MCF7 [1], `Cc1ccc(C(=O)/C=C/C2=CC(=C/NC(C)C)/C(=O)c3ccc4c(C)cc(=O)oc4c32)cc1` had an IC50 of 21 µM.

As to `CCCCN/C=C1/C=C(C=O)c2c(ccc3c(C)cc(=O)oc23)C1=O`, the result in the series on MCF7 [2], with MCF7 [11], in the series on MCF7 [5], with MCF7 [6] and in the series with MCF7 [9] was Active. Besides, the Activity entry with MCF7 [3] was “Dose-dependent effect”; in [4], “Non-toxic”; in series [8], “Non-toxic”. The IC50 in the series on MCF7 [1] worked out at 6.5 µM.

`CCCCN/C=C1C=C(/C=C/C(=O)c2ccc(OC)cc2)c2c(ccc3c(C)cc(=O)oc23)C/1=O`: half-maximal inhibition in the series with MCF7 [1] (IC50) was put at 92 µM.

In the series with MCF7 [1], `Cc1cc(=O)oc2c3c(ccc12)C(=O)/C(=C\NC(C)C)C=C3/C=C/C(=O)c1ccc(O)cc1` displayed a concentration for half-maximal inhibition (IC50) of 32 µM.

In turn, `CCN/C=C1C=C(/C=C/C(=O)c2ccc(O)cc2)c2c(ccc3c(C)cc(=O)oc23)C/1=O` had an IC50 in the series with MCF7 [1] of 85 µM.

For the molecule `Cc1cc(=O)oc2c3c(ccc12)C(=O)/C(=C\NC(C)(C)C)C=C3/C=C/C(=O)c1ccc(O)cc1`, the IC50 in the series with MCF7 [1] was > 100 µM.

On to `Cc1ccc(C(=O)/C=C/c2cc(C=O)c(O)c3ccc4c(C)cc(=O)oc4c23)cc1`, for which the IC50 in the series with MCF7 [1] is > 100 µM.

With `Cc1ccc(C(=O)/C=C/C2=CC(=C/NC(C)(C)C)/C(=O)c3ccc4c(C)cc(=O)oc4c32)c(C)c1`, the IC50 in the series with MCF7 [1] is > 100 µM.

For `Cc1cc(=O)oc2c3c(ccc12)C(=O)/C(=C\NC(C)C)C=C3/C=C/C(=O)c1ccccc1`, the IC50 in the series with MCF7 [1] is > 100 µM.

Regarding `COc1ccc(C(=O)/C=C/C2=CC(=C/NC(C)(C)C)/C(=O)c3ccc4c(C)cc(=O)oc4c32)cc1`, in the series with MCF7 [1], the IC50 was > 100 µM.

Turning to `Cc1cc(=O)oc2c1ccc1c(O)c(C=O)cc(/C=C/C(=O)c3ccc(O)cc3)c12`, the IC50 with MCF7 [1] was > 100 µM.

Take `Cc1cc(=O)oc2c1ccc1c(O)c(C=O)cc(C=O)c12`: the IC50 in the series with MCF7 [1] was > 100 µM.

The molecule `CCN/C=C1C=C(/C=C/C(=O)c2ccc(OC)cc2)c2c(ccc3c(C)cc(=O)oc23)C/1=O` gave an IC50 in the series with MCF7 [1] of 30 µM.

In the series on MCF7 [1], `Cc1cc(=O)oc2c3c(ccc12)C(=O)/C(=C\NC(C)C)C=C3C=O` showed an IC50 of 130 µM.

As to `CCN/C=C1C=C(/C=C/C(=O)c2ccc(C)cc2C)c2c(ccc3c(C)cc(=O)oc23)C/1=O`, in the series with MCF7 [1], the IC50 is > 100 µM.

As to `CN/C=C1/C=C(C=O)c2c(ccc3c(C)cc(=O)oc23)C1=O`, the result in the series on MCF7 [2], in the series with MCF7 [5], in the series on MCF7 [6], in the series on MCF7 [13], in the series with MCF7 [9] and in the series on MCF7 [10] was Active. Moreover, the Activity result was “Dose-dependent effect” with MCF7 [3], “Non-toxic” in [4], “Toxic” with MCF7 [12] and “Non-toxic” in series [8]. The same molecule came in with an IC50 with MCF7 [1] of 3.8 µM.

`CCCCN/C=C1C=C(/C=C/C(=O)c2ccccc2)c2c(ccc3c(C)cc(=O)oc23)C/1=O` returned an IC50 in the series on MCF7 [1] of 100 µM.

In the case of `Cc1ccc(C(=O)/C=C/c2cc(C=O)c(O)c3ccc4c(C)cc(=O)oc4c23)c(C)c1`, the IC50 in the series on MCF7 [1] was > 100 µM.

For `CC/C(=C(\c1ccccc1)c1ccc(OCCN(C)C)cc1)c1ccccc1` [TAMOXIFEN], the IC50 in the series on MCF7 [1] is 11.8 µM.

As for `Cc1ccc(C(=O)/C=C/C2=CC(=C/NC(C)C)/C(=O)c3ccc4c(C)cc(=O)oc4c32)c(C)c1`, the IC50 with MCF7 [1] is 35 µM.

The molecule `Cc1cc(=O)oc2c3c(ccc12)C(=O)/C(=C\NC(C)(C)C)C=C3/C=C/C(=O)c1ccccc1` returned an IC50 in the series with MCF7 [1] of 92 µM.

Consider `CCCCCCCN/C=C1/C=C(C=O)c2c(ccc3c(C)cc(=O)oc23)C1=O`, for which the IC50 with MCF7 [1] is > 100 µM.

In turn, `Cc1cc(=O)oc2c3c(ccc12)C(=O)/C(=C\NC(C)(C)C)C=C3C=O` displayed an IC50 with MCF7 [1] of 20 µM.

For the molecule `COc1ccc(C(=O)/C=C/c2cc(C=O)c(O)c3ccc4c(C)cc(=O)oc4c23)cc1`, the IC50 in the series with MCF7 [1] is > 100 µM.

For the molecule `CCN/C=C1C=C(/C=C/C(=O)c2ccc(C)cc2)c2c(ccc3c(C)cc(=O)oc23)C/1=O`, the IC50 in the series with MCF7 [1] was > 100 µM.

`CCCCN/C=C1C=C(/C=C/C(=O)c2ccc(C)cc2)c2c(ccc3c(C)cc(=O)oc23)C/1=O`: in the series with MCF7 [1], the IC50 is > 100 µM.
